The values below come from ChEMBL document CHEMBL3392955, “Thiol-derivatized minihepcidins retain biological activity” (Bioorg Med Chem Lett, 2015).

The source made the active and inactive calls. The rule behind the calls is not given here.

The target in one data set is T1, Ferroportin (Homo sapiens, UniProt Q9NP59).
T1 sequence (Q9NP59 whole entry): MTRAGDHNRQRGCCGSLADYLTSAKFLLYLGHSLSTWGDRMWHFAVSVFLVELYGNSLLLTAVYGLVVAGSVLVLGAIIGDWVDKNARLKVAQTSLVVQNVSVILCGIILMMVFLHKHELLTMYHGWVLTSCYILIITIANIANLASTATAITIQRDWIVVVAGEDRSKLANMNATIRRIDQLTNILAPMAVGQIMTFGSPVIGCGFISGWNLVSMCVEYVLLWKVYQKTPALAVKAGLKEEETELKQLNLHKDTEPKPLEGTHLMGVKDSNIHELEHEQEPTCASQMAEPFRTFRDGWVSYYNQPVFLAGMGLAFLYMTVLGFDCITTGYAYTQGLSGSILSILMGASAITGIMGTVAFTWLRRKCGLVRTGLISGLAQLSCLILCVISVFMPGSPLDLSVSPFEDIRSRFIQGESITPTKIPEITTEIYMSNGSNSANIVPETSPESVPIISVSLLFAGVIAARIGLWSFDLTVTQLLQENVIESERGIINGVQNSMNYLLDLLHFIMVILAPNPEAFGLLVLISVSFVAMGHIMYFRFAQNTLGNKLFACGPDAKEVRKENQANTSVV
The experiment in a line: Induction of human ferroportin degradation expressed in HEK293 cells after 24 hrs by flow cytometry. It is filed as cell-based. The method in brief:
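HEK293:TREX-Fpn-GFP cells (human ferroportin-GFP under a doxycycline-inducible promoter) plated on poly-D-lysine with 20 μM FAC. Fpn induced with 500 ng/mL doxycycline for 24 h, then washed off. Peptide exposure 24 h. Green fluorescence read by flow cytometry, gated against uninduced cells; induced untreated cells are the positive control.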

The test system of data set [1] is Mus musculus. The data set can be described thus: Induction of human ferroportin degradationin C57BL/6 mouse assessed as decrease in serum iron at 50 to 100 nmol, ip measured after 6 to 24 hrs by colorimetric assay. It is filed as functional, organism-based. The method in brief:
(§1)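 Mice dosed intraperitoneally with 50 or 100 nmoles peptide in 100 μL PBS; controls received 100 μL PBS. Killed at 6, 24 or 48 h. Serum from cardiac-puncture blood. Iron measured by microplate colorimetric assay on 50 μL serum. Result is % decrease versus mean serum iron of PBS-injected mice.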

For data set [2], the system named is Mus musculus. The data set can be described thus: Induction of human ferroportin degradationin C57BL/6 mouse assessed as decrease in serum iron at 50 to 100 nmol, ip measured after 48 hrs by colorimetric assay. Format: functional, organism-based. The procedure, abridged:
as §1

Data set [3] is described as follows: Stability of the compound in DMSO at room temperature after 30 days by LC/MS/MS analysis. Format: physicochemical. As to conditions: read-out: Stability. The procedure, abridged:
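Compound kept as a 10 mM DMSO solution at room temperature for 30 days. Remaining intact compound (decomposition or sulfide oxidation) measured by LC/MS/MS.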

Consider `CCCCCCCCCCCCCCCCNC(=O)CN(CC(N)=O)C(=O)CCCCCNC(=O)[C@H](Cc1ccccc1)NC(=O)[C@H](CCCNC(=N)N)NC(=O)[C@H](CS/C(=C\P(=O)(OCC)OCC)P(=O)(OCC)OCC)NC(=O)[C@H](CCCNC(=N)N)NC(=O)C[C@@H]1CCCN1C(=O)[C@@H](NC(=O)[C@H](Cc1cnc[nH]1)NC(=O)[C@@H](NC(=O)CNC(=O)CO)[C@@H](C)O)C(c1ccccc1)c1ccccc1`, for which the concentration giving a half-maximal response (EC50) on Ferroportin stood at 1.1 nM. Moreover, in the data set on Mus musculus [1], the outcome was Active. Further, the result in the data set on Mus musculus [2] was inactive. Also, the remaining at 720 h in data set [3] turned out to be 99.5%.
On to `CCCCCCCCCCCCCCCCNC(=O)CN(CC(N)=O)C(=O)CCCCCNC(=O)[C@H](Cc1ccccc1)NC(=O)[C@H](CCCNC(=N)N)NC(=O)[C@H](CS/C(=C\S(N)(=O)=O)c1ccccc1)NC(=O)[C@H](CCCNC(=N)N)NC(=O)C[C@@H]1CCCN1C(=O)[C@@H](NC(=O)[C@H](Cc1cnc[nH]1)NC(=O)[C@@H](NC(=O)CNC(=O)CO)[C@@H](C)O)C(c1ccccc1)c1ccccc1`, for which the response on Ferroportin was half-maximal at 34 nM (EC50).
As for `CCCCCCCCCCCCCCCCNC(=O)CN(CC(N)=O)C(=O)CCCCCNC(=O)[C@H](Cc1ccccc1)NC(=O)[C@H](CCCNC(=N)N)NC(=O)[C@H](CS/C(=C\C(N)=O)C(N)=O)NC(=O)[C@H](CCCNC(=N)N)NC(=O)C[C@@H]1CCCN1C(=O)[C@@H](NC(=O)[C@H](Cc1cnc[nH]1)NC(=O)[C@@H](NC(=O)CNC(=O)CO)[C@@H](C)O)C(c1ccccc1)c1ccccc1`, at Ferroportin, the concentration giving a half-maximal response (EC50) was found to be 8.4 nM.
Same read-out and setting: under `CCCCCCCCCCCCCCCCNC(=O)CN(CC(N)=O)C(=O)CCCCCNC(=O)[C@H](Cc1ccccc1)NC(=O)[C@H](CCCNC(=N)N)NC(=O)[C@H](CS/C(=C\S(=O)(=O)C(C)(C)C)S(=O)(=O)C(C)(C)C)NC(=O)[C@H](CCCNC(=N)N)NC(=O)C[C@@H]1CCCN1C(=O)[C@@H](NC(=O)[C@H](Cc1cnc[nH]1)NC(=O)[C@@H](NC(=O)CNC(=O)CO)[C@@H](C)O)C(c1ccccc1)c1ccccc1` stands 10 nM; under `CCCCCCCCCCCCCCCCNC(=O)CN(CC(N)=O)C(=O)CCCCCNC(=O)[C@H](Cc1ccccc1)NC(=O)[C@H](CCCNC(=N)N)NC(=O)[C@H](CS/C=C\C(=O)O)NC(=O)[C@H](CCCNC(=N)N)NC(=O)C[C@@H]1CCCN1C(=O)[C@@H](NC(=O)[C@H](Cc1cnc[nH]1)NC(=O)[C@@H](NC(=O)CNC(=O)CO)[C@@H](C)O)C(c1ccccc1)c1ccccc1`, 218 nM; under `CCCCCCCCCCCCCCCCNC(=O)CN(CC(N)=O)C(=O)CCCCCNC(=O)[C@H](Cc1ccccc1)NC(=O)[C@H](CCCNC(=N)N)NC(=O)[C@H](CS/C(=C\C(=O)OCC)C(=O)OCC)NC(=O)[C@H](CCCNC(=N)N)NC(=O)C[C@@H]1CCCN1C(=O)[C@@H](NC(=O)[C@H](Cc1cnc[nH]1)NC(=O)[C@@H](NC(=O)CNC(=O)CO)[C@@H](C)O)C(c1ccccc1)c1ccccc1`, 10.4 nM.
In turn, `CCCCCCCCCCCCCCCCNC(=O)CN(CC(N)=O)C(=O)CCCCCNC(=O)[C@H](Cc1ccccc1)NC(=O)[C@H](CCCNC(=N)N)NC(=O)[C@H](CS/C(=C\C(=O)OC)C(=O)OC)NC(=O)[C@H](CCCNC(=N)N)NC(=O)C[C@@H]1CCCN1C(=O)[C@@H](NC(=O)[C@H](Cc1cnc[nH]1)NC(=O)[C@@H](NC(=O)CNC(=O)CO)[C@@H](C)O)C(c1ccccc1)c1ccccc1` returned a half-maximal effective concentration (EC50) at Ferroportin of 12.6 nM.
The compound `CCCCCCCCCCCCCCCCNC(=O)CN(CC(N)=O)C(=O)CCCCCNC(=O)[C@H](Cc1ccccc1)NC(=O)[C@H](CCCNC(=N)N)NC(=O)[C@H](CS/C(=C\C(=O)OC(C)(C)C)C(=O)OC(C)(C)C)NC(=O)[C@H](CCCNC(=N)N)NC(=O)C[C@@H]1CCCN1C(=O)[C@@H](NC(=O)[C@H](Cc1cnc[nH]1)NC(=O)[C@@H](NC(=O)CNC(=O)CO)[C@@H](C)O)C(c1ccccc1)c1ccccc1` displayed an EC50 on Ferroportin of 6.3 nM.
